Activity calls are given as the source filed them. The rule behind the calls is not given here.
Assays:
Raji [1] = assay: Inhibition of TPA-induced EBV early antigen activation in human Raji cells at 1000 molar ratio after 48 hrs relative to TPA by indirect immunofluorescence technique; assay type: cell-based; design: scale not given: the % may be the effect or the level left; conditions: human gammaherpesvirus 4
Raji [2] = assay: Inhibition of TPA-induced EBV early antigen activation in human Raji cells at 500 molar ratio after 48 hrs relative to TPA by indirect immunofluorescence technique; assay type: cell-based; design: scale not given: the % may be the effect or the level left; conditions: human gammaherpesvirus 4
Raji [3] = assay: Inhibition of TPA-induced EBV early antigen activation in human Raji cells at 10 molar ratio after 48 hrs relative to TPA by indirect immunofluorescence technique; assay type: cell-based; design: scale not given: the % may be the effect or the level left; conditions: human gammaherpesvirus 4
Raji [4] = assay: Cytotoxicity against human Raji cells carrying EBV genome by trypan blue staining method; assay type: cell-based; design: concentration or dose not given beside the values
Outline: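 Raji cells grown in RPMI-1640 with 10% FBS and exposed for 48 h at 37 °C to n-butyric acid (4 mmol), TPA (32 pmol) and test compound in DMSO. Viability of treated cells was read by Trypan Blue staining.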

Raji [5] = assay: Inhibition of TPA-induced EBV early antigen activation in human Raji cells at 100 molar ratio after 48 hrs relative to TPA by indirect immunofluorescence technique; assay type: cell-based; design: scale not given: the % may be the effect or the level left; conditions: human gammaherpesvirus 4
Mus musculus [6] = assay: Inhibition of DMBA-induced/TPA-promoted carcinogenesis in ICR mouse assessed as reduction in number of skin papillomas per mouse at 85 nmol administered 1 hr before TPA treatment measured after 20 weeks; assay type: functional, organism-based
Outline: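 Female SPF ICR mice, 6 weeks old, 15 per group, with shaved backs. Initiation was a single topical dose of DMBA (100 µg, 390 nmol) in 0.1 mL acetone. From one week later, TPA (1 µg, 1.7 nmol) in acetone was applied twice weekly. Compound (85 nmol in 0.1 mL acetone) was applied topically 1 h before each TPA dose. Papillomas per mouse were recorded weekly for 20 weeks.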

Mus musculus [7] = assay: Inhibition of DMBA-induced/TPA-promoted carcinogenesis in ICR mouse assessed as reduction of papilloma-bearing mice at 85 nmol administered 1 hr before TPA treatment measured after 10 weeks
Mus musculus [8] = assay: Inhibition of DMBA-induced/TPA-promoted carcinogenesis in ICR mouse assessed as reduction of papilloma-bearing mice at 85 nmol administered 1 hr before TPA treatment measured after 15 weeks
Mus musculus [9] = assay: Inhibition of DMBA-induced/TPA-promoted carcinogenesis in ICR mouse assessed as reduction of papilloma-bearing mice at 85 nmol administered 1 hr before TPA treatment measured after 20 weeks

SMILES | Activity (Raji [1]) [%] | Activity (Raji [2]) [%] | Activity (Raji [3]) [%] | Activity (Raji [4]) [%] | Activity (Raji [5]) [%] | Activity (Mus musculus [6]) | Papilloma-bearing mice % (Mus musculus [7]) [%] | Papilloma-bearing mice % (Mus musculus [8]) [%] | Papilloma-bearing mice % (Mus musculus [9]) [%]
CC1=C(/C=C/C(C)=C/C=C/C(C)=C/C=C/C=C(C)/C=C/C=C(C)/C=C/C2=C(C)CCCC2(C)C)C(C)(C)CCC1 [BETA CAROTENE] | 8.6 | 33.3 | 100 | 70 |  |  |  |  | 
CC(=O)O[C@H]1[C@H](OC(=O)c2ccccc2)[C@@]2(C)[C@@H](OC(=O)/C=C/c3ccccc3)C[C@@H]3[C@@H](O)[C@]2(OC3(C)C)[C@@](C)(O)[C@H]1O | 5.3 | 35.2 | 100 | 60 | 85.2 |  |  |  | 
CC(=O)O[C@H]1[C@H](OC(=O)c2ccccc2)[C@@]2(C)[C@@H](OC(=O)c3ccccc3)C[C@@H]3[C@@H](OC(C)=O)[C@]2(OC3(C)C)[C@@](C)(O)[C@H]1O [2BETA,3BETA,4BETA,TRIHYDROXYCELARBICO] | 0 | 33.2 | 98.6 | 60 | 77.5 | Active | 20 | 53.3 | 90
CC(=O)O[C@H]1[C@H](OC(=O)c2ccccc2)[C@@]2(C)[C@@H](OC(=O)c3ccccc3)C[C@@H]3[C@@H](OC(=O)c4ccccc4)[C@]2(OC3(C)C)[C@@](C)(O)[C@H]1O | 13.7 | 54.2 | 100 | 60 | 87.1 |  |  |  | 
CC(=O)O[C@H]1[C@H](OC(=O)c2ccccc2)[C@@]2(C)[C@@H](OC(=O)/C=C/c3ccccc3)C[C@@H]3[C@@H](OC(C)=O)[C@]2(OC3(C)C)[C@@](C)(O)[C@H]1OC(C)=O | 8.9 | 39.6 | 100 | 60 | 87.4 |  |  |  | 
CC(=O)O[C@H]1[C@H](OC(=O)c2ccccc2)[C@@]2(C)[C@@H](OC(=O)/C=C/c3ccccc3)C[C@@H]3C[C@]2(OC3(C)C)[C@@](C)(O)[C@H]1O | 10.9 | 52 | 100 | 60 | 86.2 |  |  |  | 
CC(=O)O[C@H]1[C@H](OC(=O)c2ccccc2)[C@@]2(C)[C@@H](OC(=O)/C=C/c3ccccc3)C[C@@H]3[C@@H](O)[C@]2(OC3(C)C)[C@@](C)(O)[C@H]1OC(C)=O | 10.1 | 51.3 | 100 | 60 | 85.2 |  |  |  | 
CC(=O)O[C@H]1[C@H](OC(=O)c2ccccc2)[C@@]2(C)[C@@H](OC(=O)c3ccccc3)C[C@@H]3[C@@H](OC(C)=O)[C@]2(OC3(C)C)[C@@](C)(O)[C@H]1OC(=O)c1cccnc1 | 7.5 | 36.6 | 100 | 60 | 87.6 |  |  |  | 
CC(=O)O[C@H]1[C@H](OC(=O)c2ccccc2)[C@@]2(C)[C@@H](OC(=O)/C=C/c3ccccc3)C[C@@H]3C[C@]2(OC3(C)C)[C@@](C)(O)[C@H]1OC(C)=O | 11.8 | 53.2 | 100 | 60 | 86.3 |  |  |  | 
CC(=O)O[C@H]1[C@H](OC(=O)c2ccccc2)[C@@]2(C)[C@@H](OC(=O)/C=C/c3ccccc3)C[C@@H]3[C@@H](OC(C)=O)[C@]2(OC3(C)C)[C@@](C)(O)[C@H]1O | 9.3 | 50.1 | 100 | 60 | 84.3 |  |  |  | 

Reference: ChEMBL document CHEMBL1154978, “Sesquiterpenes from Maytenus jelskii as potential cancer chemopreventive agents” (J Nat Prod, 2010)
